Laboratory results: ChEMBL document CHEMBL1125826, “Synthesis and biological activity of 5-amino- and 5-hydroxyquinolones, and the overwhelming influence of the remote N1-substituent in determining the structure-activity relationship” (1991)
≈ marks a conversion by molar mass, not a printed value.

Experiments:
Format in all cases: functional
Klebsiella pneumoniae = assay: Antibacterial activity was determined against gram negative organism, Klebsiella pneumoniae MGH-2; details: Klebsiella pneumoniae; read-out: MIC
Outline: (§1)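 MIC (µg/mL) by standard microtitration against a panel of 10 Gram-positive and Gram-negative organisms; values averaged from multiple experiments.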

Pseudomonas aeruginosa = assay: Antibacterial activity was determined against gram negative organism, Pseudomonas aeruginosa UI-18; details: Pseudomonas aeruginosa; read-out: MIC; outline: as §1
Enterococcus faecalis = assay: Antibacterial activity was determined against gram positive organism, Streptococcus faecalis MGH-2; details: Enterococcus faecalis; read-out: MIC; outline: as §1
Bacteria [1] = assay: MIC ratio measured as the mean MICs of gram-positive bacteria
Outline: (§2)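 Geometric mean of the microtitration MICs (µg/mL) over the Gram-negative organisms, and separately over the Gram-positive organisms, of the 10-strain panel; individual MICs averaged from multiple experiments.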

Staphylococcus aureus [2] = assay: Antibacterial activity was determined against gram positive organism, Staphylococcus aureus H228; details: Staphylococcus aureus; read-out: MIC; outline: as §1
Streptococcus pneumoniae = assay: Antibacterial activity was determined against gram positive organism, Streptococcus pneumoniae SV-1; details: Streptococcus pneumoniae; read-out: MIC; outline: as §1
Streptococcus pyogenes = assay: Antibacterial activity was determined against gram positive organism, Streptococcus pyogenes C203; details: Streptococcus pyogenes; read-out: MIC; outline: as §1
Bacteria [3] = assay: Antibacterial activity was determined against gram negative organism, Providencia rettgeri. M1771; details: Bacteria; read-out: MIC; outline: as §1
Staphylococcus aureus [4] = assay: Antibacterial activity was determined against gram positive organism, Staphylococcus aureus UC76; outline: as §1
Escherichia coli [5] = assay: The in vivo potency was determined in female charles river CD-1 mice infected with Escherichia coli after peroral administration; details: Escherichia coli, po; read-out: PD50
Outline: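 Acute lethal systemic infection in female CD-1 mice, 16 mice per route; single dose given orally by gavage at the time of challenge; median protective dose (PD50, mg/kg) determined.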

[6] = molecular target: DNA gyrase (Escherichia coli) (UniProt P0AES6+P0AES4); assay: Minimum inhibitory concentration against Escherichia coli DNA-gyrase in supercoiling assay
Enterobacter cloacae = assay: Antibacterial activity was determined against gram negative organism, Enterobacter cloacae MA2646; details: Enterobacter cloacae; read-out: MIC
Escherichia coli [7] = assay: Antibacterial activity was determined against gram negative organism, Escherichia coli vogel; details: Escherichia coli; read-out: MIC; outline: as §1
Bacteria [8] = assay: MIC ratio measured as the mean MICs of gram-negative bacteria; outline: as §2
Escherichia coli [9] = assay: The in vivo potency was determined in female charles river CD-1 mice infected with Escherichia coli after sc administration; details: Escherichia coli, sc; read-out: PD50
Outline: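 Acute lethal systemic infection in female CD-1 mice, 16 mice per route; single subcutaneous dose given at the time of challenge; median protective dose (PD50, mg/kg) determined.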

[10] = Staphylococcus aureus, read-out: MIC

SMILES | MIC (Klebsiella pneumoniae) [µg/mL] | MIC (Pseudomonas aeruginosa) [µg/mL] | MIC (Enterococcus faecalis) [µg/mL] | Geometric mean MIC over Gram-positive bacteria (µg/mL) (Bacteria [1]) | MIC (Staphylococcus aureus [2]) [µg/mL] | MIC (Streptococcus pneumoniae) [µg/mL] | MIC (Streptococcus pyogenes) [µg/mL] | MIC (Bacteria [3]) [µg/mL] | MIC (Staphylococcus aureus [4]; [10]) [µg/mL] | ED50 (Escherichia coli [5]) [mg/kg] | MIC [6] [µg/mL] | MIC (Enterobacter cloacae) [µg/mL] | MIC (Escherichia coli [7]) [µg/mL] | Geometric mean MIC over Gram-negative bacteria (µg/mL) (Bacteria [8]) | ED50 (Escherichia coli [9]) [mg/kg] | MIC (Staphylococcus aureus [4]) [µg/mL]
CCNCC1CCN(c2c(F)cc3c(=O)c(C(=O)O)cn(C4CC4)c3c2Cl)C1 (stereo unspecified) | 0.1 (≈ 0.245 µM) | 0.8 (≈ 1.96 µM) | 0.013 (≈ 0.0319 µM) | 0.006 | 0.013 (≈ 0.0319 µM) | 0.003 (≈ 0.00736 µM) | 0.006 (≈ 0.0147 µM) | 0.2 (≈ 0.49 µM) | 0.003 (≈ 0.00736 µM) | 4 | 0.25 (≈ 0.613 µM) | 0.05 (≈ 0.123 µM) | 0.05 (≈ 0.123 µM) | 0.13 | 1 | –
CC1COc2c(N3CCC(N)C3)c(F)c(N)c3c(=O)c(C(=O)O)cn1c23 (stereo unspecified) | 0.4 (≈ 1.1 µM) | 1.6 (≈ 4.42 µM) | 0.8 (≈ 2.21 µM) | 0.7 | 0.8 (≈ 2.21 µM) | 0.8 (≈ 2.21 µM) | 1.6 (≈ 4.42 µM) | 1.6 (≈ 4.42 µM) | 0.2 (≈ 0.552 µM) | > 100 | 2.5 (≈ 6.9 µM) | 0.8 (≈ 2.21 µM) | 0.4 (≈ 1.1 µM) | 0.8 | 23 | –
CCNCC1CCN(c2cc3c(c(N)c2F)c(=O)c(C(=O)O)cn3C2CC2)C1 (stereo unspecified) | 0.2 (≈ 0.515 µM) | 0.8 (≈ 2.06 µM) | 0.025 (≈ 0.0644 µM) | 0.057 | 0.2 (≈ 0.515 µM) | 0.05 (≈ 0.129 µM) | 0.1 (≈ 0.257 µM) | 0.8 (≈ 2.06 µM) | 0.025 (≈ 0.0644 µM) | 90 | 1 (≈ 2.57 µM) | 0.1 (≈ 0.257 µM) | 0.1 (≈ 0.257 µM) | 0.26 | 3 | –
CC1COc2c(N3CCC(N)C3)c(F)cc3c(=O)c(C(=O)O)cn1c23 (stereo unspecified) | 0.4 (≈ 1.15 µM) | 0.4 (≈ 1.15 µM) | 1.6 (≈ 4.61 µM) | 0.53 | 1.6 (≈ 4.61 µM) | 0.8 (≈ 2.3 µM) | 0.2 (≈ 0.576 µM) | 0.8 (≈ 2.3 µM) | – | 29 | 0.75 (≈ 2.16 µM) | 0.4 (≈ 1.15 µM) | 0.4 (≈ 1.15 µM) | 0.46 | 2 | 0.1 (≈ 0.288 µM)
CCNCC1CCN(c2c(F)c(N)c3c(=O)c(C(=O)O)cn4c3c2OCC4C)C1 (stereo unspecified) | 0.8 (≈ 1.98 µM) | 12.5 (≈ 30.9 µM) | 0.4 (≈ 0.989 µM) | 0.26 | 0.8 (≈ 1.98 µM) | 0.4 (≈ 0.989 µM) | 0.1 (≈ 0.247 µM) | 3.1 (≈ 7.66 µM) | 0.1 (≈ 0.247 µM) | > 100 | 7.5 (≈ 18.5 µM) | 1.6 (≈ 3.96 µM) | 0.8 (≈ 1.98 µM) | 2.09 | 8 | –
NC1CCN(c2cc3c(c(O)c2F)c(=O)c(C(=O)O)cn3C2CC2)C1 (stereo unspecified) | 0.025 (≈ 0.072 µM) | 0.2 (≈ 0.576 µM) | 0.2 (≈ 0.576 µM) | 0.066 | 0.1 (≈ 0.288 µM) | 0.05 (≈ 0.144 µM) | 0.1 (≈ 0.288 µM) | 0.05 (≈ 0.144 µM) | 0.013 (≈ 0.0374 µM) | 3 | 1 (≈ 2.88 µM) | 0.025 (≈ 0.072 µM) | 0.013 (≈ 0.0374 µM) | 0.038 | 0.4 | –
O=C(O)c1cn(C2CC2)c2cc(N3CCNCC3)c(F)c(O)c2c1=O | 0.1 (≈ 0.288 µM) | 0.4 (≈ 1.15 µM) | 0.8 (≈ 2.3 µM) | – | 3.1 (≈ 8.92 µM) | 0.8 (≈ 2.3 µM) | 0.4 (≈ 1.15 µM) | 0.1 (≈ 0.288 µM) | 0.2 (≈ 0.576 µM) | 3 | 1 (≈ 2.88 µM) | 0.05 (≈ 0.144 µM) | 0.025 (≈ 0.072 µM) | – | 0.1 | –
CCNCC1CCN(c2c(F)cc3c(=O)c(C(=O)O)cn4c3c2OCC4C)C1 (stereo unspecified) | 0.4 (≈ 1.03 µM) | 0.8 (≈ 2.05 µM) | 0.1 (≈ 0.257 µM) | 0.057 | 0.2 (≈ 0.514 µM) | 0.1 (≈ 0.257 µM) | 0.013 (≈ 0.0334 µM) | 0.8 (≈ 2.05 µM) | 0.025 (≈ 0.0642 µM) | > 100 | 0.5 (≈ 1.28 µM) | 0.2 (≈ 0.514 µM) | 0.2 (≈ 0.514 µM) | 0.4 | 11 | –
CCn1cc(C(=O)O)c(=O)c2c(O)c(F)c(N3CCC(N)C3)c(F)c21 (stereo unspecified) | 0.4 (≈ 1.13 µM) | 0.8 (≈ 2.26 µM) | 3.1 (≈ 8.77 µM) | 1.2 | 1.6 (≈ 4.53 µM) | 1.6 (≈ 4.53 µM) | 1.6 (≈ 4.53 µM) | 0.4 (≈ 1.13 µM) | 0.2 (≈ 0.566 µM) | – | 2.5 (≈ 7.08 µM) | 0.2 (≈ 0.566 µM) | 0.2 (≈ 0.566 µM) | 0.35 | – | –
